Molecules are shown by their SMILES.

What all share (format): functional
Test [1] is filed under the species Mus musculus. The test can be described thus: Effect of test compound on the potentiation of apomorphine-induced gnawing (AG) in aggregated mice. Put shortly:
(§1)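 Male albino CF-1 mice, 18-22 g. Compounds were dissolved or suspended in 0.25% aqueous methylcellulose and given intraperitoneally to groups of four or six mice per dose, at multiple dose levels. ED50 was calculated by the Spearman-Karber method.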

The species named for test [2] is Mus musculus. Put plainly: Effect on the antagonism of pentylenetetrazole-induced clonic convulsions (P).
Test [3] is filed under the species Mus musculus. The test can be described thus: Effect on the prolongation of hypoxic survival time (HS). Summed up: as §1
For test [4], the species on record is Mus musculus. The test can be described thus: Effect on the antagonism of bicuculline-induced tonic-extensor convulsions (B). To be noted: Mus musculus; read-out: ED50. Summed up: as §1
For test [5], the species on record is Mus musculus. The test can be described thus: Effect on the potentiation of gamma-butyrolactone-induced sleep (gamma-B). Summed up:
as §1

The species named for test [6] is Mus musculus. The test can be described thus: Effect on the antagonism of oxotremorine-induced hypothermia (OX). Put shortly: as §1
The species named for test [7] is Mus musculus. The test can be described thus: Effect on the potentiation of yohimbine-induced toxicity (Y) in aggregated mice. Summed up:
as §1

For test [8], the species on record is Mus musculus. Put plainly: Effect on the antagonism of nicotine-induced tonic-extensor convulsions (TE) in mice. To be noted: Mus musculus; read-out: ED50. Put shortly:
as §1

The species entered for test [9] is Mus musculus. Put plainly: Effect on the antagonism of nicotine-induced death (D). As to conditions: Mus musculus; read-out: ED50. Put shortly: as §1

For orientation: ED50 means the midpoint of the dose-response relation. Regarding `Oc1nnc2n1-c1ccc(Cl)cc1C(c1ccccc1)=NC2`, the ED50 in the test listed under Mus musculus [1] is more than 50 mg/kg; in the test listed under Mus musculus [2] it was 5.6 mg/kg; in the test filed under Mus musculus [3], more than 50 mg/kg; in the test listed under Mus musculus [4], 40 mg/kg; in the test listed under Mus musculus [5], 6 mg/kg; in the test listed under Mus musculus [6], more than 50 mg/kg. The results for the 50% effective dose (ED50) in the test filed under Mus musculus [7], in the test filed under Mus musculus [8] and in the test filed under Mus musculus [9] were more than 50 mg/kg, 1.4 mg/kg and 1.6 mg/kg, respectively.

Regarding `CCN(CC)CCCCn1nc2n(c1=O)-c1ccc(Cl)cc1C(c1ccccc1Cl)=NC2`, the ED50 in the test listed under Mus musculus [1] is more than 12.5 mg/kg; in the test filed under Mus musculus [2] it was 4.4 mg/kg; in the test filed under Mus musculus [3], 7 mg/kg; in the test listed under Mus musculus [4] it was more than 12.5 mg/kg; in the test filed under Mus musculus [5], 12.5 mg/kg; in the test filed under Mus musculus [6], 10.5 mg/kg. The results for the 50% effective dose (ED50) in the test filed under Mus musculus [7], in the test listed under Mus musculus [8] and in the test listed under Mus musculus [9] were more than 12.5 mg/kg, 0.8 mg/kg and 0.8 mg/kg, respectively.

Take `Oc1nnc2n1-c1ccc(Cl)cc1C(c1ccccc1Cl)=NC2`: the ED50 was more than 50 mg/kg in the test listed under Mus musculus [1]; 0.08 mg/kg in the test filed under Mus musculus [2]; more than 50 mg/kg in the test listed under Mus musculus [3]; 1 mg/kg in the test filed under Mus musculus [4]; 0.4 mg/kg in the test listed under Mus musculus [5]; more than 50 mg/kg in the test listed under Mus musculus [6]. The ED50 was more than 50 mg/kg in the test filed under Mus musculus [7], 0.025 mg/kg in the test listed under Mus musculus [8] and 0.025 mg/kg in the test filed under Mus musculus [9].

`Cn1nc2n(c1=O)-c1ccc(Cl)cc1C(c1ccccc1Cl)=NC2`: the ED50 in the test filed under Mus musculus [2] was 0.14 mg/kg; in the test filed under Mus musculus [3] it was 2.2 mg/kg; in the test filed under Mus musculus [8], 0.002 mg/kg; in the test filed under Mus musculus [9], 0.002 mg/kg.

Regarding `CCN(CC)CCn1nc2n(c1=O)-c1ccc(Cl)cc1C(c1ccccc1Cl)=NC2`, the median effective dose (ED50) in the test listed under Mus musculus [1] was more than 100 mg/kg; in the test listed under Mus musculus [2], 0.45 mg/kg; in the test listed under Mus musculus [3], 4 mg/kg; in the test filed under Mus musculus [4], 0.7 mg/kg; in the test listed under Mus musculus [5], 0.4 mg/kg; in the test filed under Mus musculus [6], more than 100 mg/kg. In addition, the figures for the median effective dose (ED50) in the test filed under Mus musculus [7], in the test listed under Mus musculus [8] and in the test listed under Mus musculus [9] were more than 100 mg/kg, 0.09 mg/kg and 0.1 mg/kg, respectively.

On to `CN(C)CCn1nc2n(c1=O)-c1ccc(Cl)cc1C(c1ccccc1)=NC2`, for which the ED50 is more than 100 mg/kg in the test listed under Mus musculus [1]; 3.2 mg/kg in the test filed under Mus musculus [2]; 30 mg/kg in the test filed under Mus musculus [3]; 6 mg/kg in the test listed under Mus musculus [4]; 5 mg/kg in the test listed under Mus musculus [5]; more than 100 mg/kg in the test filed under Mus musculus [6]. For the same compound, the values for the ED50 in the test listed under Mus musculus [7], in the test filed under Mus musculus [8] and in the test listed under Mus musculus [9] were more than 100 mg/kg, 0.89 mg/kg and 1.4 mg/kg, respectively.

With `CN(C)CCCn1nc2n(c1=O)-c1ccc(Cl)cc1C(c1ccccc1Cl)=NC2`, the ED50 is 7.4 mg/kg in the test filed under Mus musculus [1]; 6.3 mg/kg in the test filed under Mus musculus [2]; more than 50 mg/kg in the test filed under Mus musculus [3]; 14.9 mg/kg in the test filed under Mus musculus [4]; 2.2 mg/kg in the test filed under Mus musculus [5]; more than 50 mg/kg in the test listed under Mus musculus [6]. Also, the ED50 in the test filed under Mus musculus [7] is more than 50 mg/kg; in the test filed under Mus musculus [8], 0.9 mg/kg; in the test filed under Mus musculus [9], 1.1 mg/kg.

Consider `CN1CCN(CCn2nc3n(c2=O)-c2ccc(Cl)cc2C(c2ccccc2)=NC3)CC1`, for which the ED50 is more than 50 mg/kg in the test filed under Mus musculus [1]; 8.8 mg/kg in the test listed under Mus musculus [2]; 10.5 mg/kg in the test filed under Mus musculus [3]; 17.7 mg/kg in the test listed under Mus musculus [4]; 5.3 mg/kg in the test listed under Mus musculus [5]; 14.9 mg/kg in the test filed under Mus musculus [6]. The median effective dose (ED50) in the test filed under Mus musculus [7] is more than 50 mg/kg; in the test filed under Mus musculus [8] it was 8 mg/kg; in the test listed under Mus musculus [9], 8 mg/kg.

In the case of `CC(CN(C)C)Cn1nc2n(c1=O)-c1ccc(Cl)cc1C(c1ccccc1Cl)=NC2` (configuration not stated), the median effective dose (ED50) in the test listed under Mus musculus [1] was more than 50 mg/kg; in the test listed under Mus musculus [3] it was 40 mg/kg; in the test listed under Mus musculus [4], 7 mg/kg; in the test filed under Mus musculus [5] it was 2 mg/kg; in the test listed under Mus musculus [6], more than 50 mg/kg; in the test filed under Mus musculus [7], more than 50 mg/kg. In addition, the ED50 amounted to 1 mg/kg in the test listed under Mus musculus [8] and 1.1 mg/kg in the test listed under Mus musculus [9].

Consider `CN1CCN(CCn2nc3n(c2=O)-c2ccc(Cl)cc2C(c2ccccc2Cl)=NC3)CC1`, for which the 50% effective dose (ED50) in the test filed under Mus musculus [1] is more than 25 mg/kg; in the test listed under Mus musculus [2] it was 0.3 mg/kg; in the test listed under Mus musculus [3], 3.1 mg/kg; in the test listed under Mus musculus [4] it was 3.1 mg/kg; in the test filed under Mus musculus [5], 0.2 mg/kg; in the test filed under Mus musculus [6], 12.5 mg/kg. Besides, the median effective dose (ED50) in the test filed under Mus musculus [7] is more than 25 mg/kg.

Values taken from ChEMBL document CHEMBL1121423, “2,4-Dihydro-6-phenyl-1H-s-triazolo[4,3-a][1,4]benzoidiazepin-1-ones with antianxiety and antidepressant activity” (1980).
